# Experimental data gathered from unrelated publications.
# Compare with care: the assays were run in different laboratories.
# Target: Dual serine/threonine and tyrosine protein kinase (DSTYK, Homo sapiens, UniProt Q6XUX3)
# One construct used (Q6XUX3 1-929): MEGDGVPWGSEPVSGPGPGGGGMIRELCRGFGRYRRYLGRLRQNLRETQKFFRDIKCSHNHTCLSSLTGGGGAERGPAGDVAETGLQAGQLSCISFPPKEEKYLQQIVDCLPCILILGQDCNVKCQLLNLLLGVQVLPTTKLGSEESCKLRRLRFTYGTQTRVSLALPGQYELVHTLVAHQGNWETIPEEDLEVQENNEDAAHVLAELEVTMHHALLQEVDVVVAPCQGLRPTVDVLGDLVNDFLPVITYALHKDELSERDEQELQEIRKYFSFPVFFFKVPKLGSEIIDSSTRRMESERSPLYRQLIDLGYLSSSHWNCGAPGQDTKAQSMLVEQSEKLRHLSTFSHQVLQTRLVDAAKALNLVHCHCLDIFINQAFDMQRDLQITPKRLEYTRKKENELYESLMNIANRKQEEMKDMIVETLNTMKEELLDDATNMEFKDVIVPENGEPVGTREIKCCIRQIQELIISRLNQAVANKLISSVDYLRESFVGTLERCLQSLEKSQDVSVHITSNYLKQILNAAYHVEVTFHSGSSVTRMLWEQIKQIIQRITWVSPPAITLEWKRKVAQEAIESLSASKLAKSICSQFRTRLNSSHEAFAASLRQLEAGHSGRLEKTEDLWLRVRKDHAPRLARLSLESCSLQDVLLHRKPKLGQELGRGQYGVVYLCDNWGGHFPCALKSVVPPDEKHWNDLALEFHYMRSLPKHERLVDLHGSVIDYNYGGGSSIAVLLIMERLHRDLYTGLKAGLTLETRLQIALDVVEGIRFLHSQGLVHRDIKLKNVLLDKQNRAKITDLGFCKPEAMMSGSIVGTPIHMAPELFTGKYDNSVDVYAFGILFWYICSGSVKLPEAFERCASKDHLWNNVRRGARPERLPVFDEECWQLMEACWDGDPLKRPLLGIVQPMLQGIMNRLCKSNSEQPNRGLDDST
Structure (SMILES),effect on,action,technique,tested at,quantity,value
Cc1sc(C(=O)NC2COC2)cc1-n1cc(NC(=O)Nc2c(F)cccc2Cl)cn1,enzyme activity,inhibitor,,10 µM,remaining activity,96.6%
CC(C)(C)c1nc2c(s1)c1nc(N)ncc1c1ccc(NS(=O)(=O)c3c(F)cccc3F)c(F)c12,enzyme activity,inhibitor,radiometric,1 µM,remaining activity,83%
Cc1ccc(Nc2nccc(N(C)c3ccc4c(C)n(C)nc4c3)n2)cc1S(N)(=O)=O,enzyme activity,inhibitor,,0.5 µM,remaining activity,94.3%
Cc1cc(-n2nc(Cc3cc(F)cc(C(F)(F)F)c3)nc2C)ccc1C(N)=O,cell-free assay,,competition with immobilised ligand,1 µM,remaining binding,97%
CC(C)(C)c1nc(-c2cccc(NS(=O)(=O)c3c(F)cccc3F)c2F)c(-c2ccnc(N)n2)s1,enzyme activity,inhibitor,radiometric,1 µM,remaining activity,82%
CC1=C(C#N)[C@@H](c2ccc3[nH]nc(C)c3c2)C(C#N)=C(c2ccc(Cl)cc2)N1,cell-free assay,,competition with immobilised ligand,1 µM,remaining binding,100%
N#CCCc1ccc2c(c1)-c1[nH]c3ccc([N+](=O)[O-])cc3c1CC(=O)N2,cell-free assay,,,0.5 µM,remaining signal,67.1%
Cc1ccc(C(=O)Nc2ccc(CN3CCN(C)CC3)c(C(F)(F)F)c2)cc1C#Cc1cnc2cccnn12,enzyme activity,inhibitor,,23.5 nM,remaining activity,95%
CSc1cccnc1N1CCN(Cc2nc3ccccc3[nH]2)CC1,cell-free assay,,competition with immobilised ligand,1 µM,remaining binding,76%
O=C1Nc2ccc(Cl)cc2C1=Cc1cc(Cl)c(O)c(Cl)c1,cell-free assay,,,0.5 µM,remaining signal,89.6%
O=C(Nc1cnn(-c2csc(C(=O)NC3COC3)c2)c1)Nc1ccccc1Cl,enzyme activity,inhibitor,,5 µM,remaining activity,102%
Nc1ncnc2occ(-c3ccc(NC(=O)Nc4cc(C(F)(F)F)ccc4F)cc3)c12,cell-free assay,inhibitor,,20 µM,remaining signal,2.8%
CCCOc1ccc([C@H]2[C@H](C(=O)O)[C@@H](c3ccc4c(c3)OCO4)CN2CC(=O)Nc2c(CC)cccc2CC)cc1,cell-free assay,,competition with immobilised ligand,1 µM,remaining binding,73%
Cc1cnn2ncc(-c3ccnc(N(C)C)n3)c2c1,binding,,,1 µM,remaining binding,97%
CC(C)(O)[C@H]1CC[C@H](Nc2ccc3ncc(-c4cccc(C(F)(F)F)c4)n3n2)CC1,enzyme activity,inhibitor,,1 µM,remaining activity,97.1%
